Screening data (PubChem)
Scp1 inh – blocks human Scp-1 phosphatase activity. Recombinant Scp1, phosphopeptide, malachite green phosphate absorbance. actives 0.88% (n = 340,000). inhibition, % at 20 µM. AID 493091. Q9GZU7;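 active = inhibition above about 50% at 20 µM, limit read from the data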
Target sequence (Q9GZU7 76-261 limits assumed): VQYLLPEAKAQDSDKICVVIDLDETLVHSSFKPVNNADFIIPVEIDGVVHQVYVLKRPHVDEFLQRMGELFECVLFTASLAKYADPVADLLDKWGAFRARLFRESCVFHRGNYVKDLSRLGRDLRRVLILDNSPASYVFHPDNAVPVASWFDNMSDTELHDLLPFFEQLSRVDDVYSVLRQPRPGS
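assay system = SCP-1 phosphatase catalytic domain, residues 76-261 | buffer or medium = 50 mM Tris acetate pH 5.5, 0.005% Tween-20, 10 mM MgCl2 | incubation = enzyme reaction 45 min at room temperature, colour 5 min, stabilisation 30 min | signal = Phosphate-binding colour reagent, absorbance read at 630 nm | measure = % inhibition at 20 µM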
NadD block – NadD (S. aureus) enzyme inhibition. purified NadD enzyme, colorimetric absorbance read-out. inhibition, % at 20 µM. actives 0.78% (n = 360,000). AID 602399; in the data active = inhibition above about 26%
DNMT1 block – blocks human DNA methyltransferase DNMT1; DNMT1 molecular beacon, Hinp1I cleavage, fluorescence; actives 0.83% (n = 360,000); inhibition (reported as % activation of signal), % at 10 µM; AID 588458; P26358; in the data active = inhibition above about 50%
SUMO1 PPI mod – alters human SUMO1 binding to SIM partners; SUMO1 binding to a labelled peptide, TR-FRET, 1 h; inhibition, % at 20 µM; actives 0.33% (n = 360,000); AID 602429; in the data active = inhibition above about 37%
Target sequence (P63165 whole entry, looked up): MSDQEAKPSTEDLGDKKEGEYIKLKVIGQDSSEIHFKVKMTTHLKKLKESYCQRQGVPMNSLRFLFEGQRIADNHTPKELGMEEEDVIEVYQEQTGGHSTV
STEP block – inhibitors of human striatal-enriched phosphatase STEP; P54829; recombinant STEP, OMFP fluorogenic substrate, fluorescence; inhibition, % at 20 µM; actives 0.25% (n = 360,000); AID 588621;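 active = inhibition at 20 µM, scaled per plate between control wells, above about 37%, limit read from the data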
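Assay system: isolated STEP enzyme. Buffer or medium: pH 6.0 Bis-Tris with DTT and Tween 20. Also added: fluorogenic phosphatase substrate OMFP at 25 µM final. Dosing: 20 µM, 1% DMSO. Timing: 20 min reaction, room temperature, in the dark. Measured by: fluorescence intensity, excitation 480 nm, emission 540 nm. Evaluation: normalized % inhibition.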
LMPTP block – LMPTP (human) inhibition | P24666 | recombinant LMPTP-A, OMFP fluorogenic substrate, fluorescence intensity | inhibition, % at 20 µM | actives 0.22% (n = 360,000) | AID 651560;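 active = compounds that cut the enzyme signal by at least half of the control window in the single-dose screen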
Target sequence (P24666 whole entry, looked up): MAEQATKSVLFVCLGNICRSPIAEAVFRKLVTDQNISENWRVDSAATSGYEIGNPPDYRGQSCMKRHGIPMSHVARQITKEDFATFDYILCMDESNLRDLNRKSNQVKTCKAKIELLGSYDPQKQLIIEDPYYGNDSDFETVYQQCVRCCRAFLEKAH
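material = LMPTP-A | quantity = 0.625 nM enzyme | reagent = OMFP substrate, 400 µM final | buffer or medium = Bis-Tris pH 6.0, DTT, detergent | detection = endpoint fluorescence intensity from OMFP dephosphorylation | dosing = single 20 µM dose | read-out basis = % inhibition relative to no-enzyme and uninhibited control wells | control set = no-enzyme and uninhibited controls | timing = 50 min at room temperature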
Beacon interf DR – shows spectral interference in the DNMT1 beacon assay | shares compounds with DNMT1 block | molecular beacon fluorescence, spectral interference counter-screen | IC50, µM | 200 tested, under 10 active | AID 602382; call rule not given here
DNMT1 confirm – confirmation of human DNMT1 inhibitors; actives 8% (n = 2,300); shares compounds with DNMT1 block; inhibition, % at 10 µM; DNMT1 molecular beacon HinP1I cleavage, fluorescence;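 active = average inhibition of at least 30% in the single-concentration confirmation test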
DNMT1 interf – shows spectral interference in the DNMT1 beacon assay; activation (fluorescence interference), % at 10 µM; actives 1% (n = 2,300); AID 602387; shares compounds with DNMT1 block; DNMT1 molecular beacon spectral interference counterscreen, fluorescence 485/520;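 active = activation of at least 30% at 10 µM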;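 note: DNMT1 catalytic domain with a HinP1I cleavage step and a FAM/dabcyl DNA beacon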
Numbers stand for hits; i = inactive; nt = no result given. Hits are enriched below; roughly 2.3% of the tested compounds scored in any of these assays.

SMILES | Scp1 inh | NadD block | DNMT1 block | SUMO1 PPI mod | STEP block | LMPTP block | DNMT1 confirm | DNMT1 interf | others
N#Cc1ccccc1/C=N/Nc1nc(-c2ccccc2)c2cc(Br)ccc2n1 | i | i | 73 | i | i | i | i | i
CC(=O)Nc1ccc(-n2nnnc2SCC(=O)NC2CCCC2)cc1 | i | i | i | i | i | i | nt | nt
CCCCc1cc(=O)oc2cc(OCC(=O)NCC3CCC(C(=O)O)CC3)ccc12 (configuration not stated) | i | i | i | i | i | i | nt | nt
C=CCn1c(C)cc(C(=O)Cn2ncc(Cl)c(Cl)c2=O)c1C | i | i | 103.5 | i | i | i | i | i
O=C(COC(=O)CNC(=O)c1ccc(F)cc1)Nc1cccc(S(=O)(=O)N2CCCC2)c1 | i | i | i | i | i | i | nt | nt
COc1ccc(NC(=S)NCc2cccnc2)cc1 | i | i | 89 | i | i | i | i | i
O=C(NC(=S)NC1CCC(O)CC1)c1ccco1 (configuration not stated) | i | i | i | i | i | i | nt | nt
CC(=O)c1cccc(OCC(=O)N(C)CC(=O)NCc2ccco2)c1 | 81.3 | i | 96.5 | i | i | i | 52.5 | i | Beacon interf DR=i
CSC1=NSC2=NC(=O)/C(=C/c3coc4ccccc4c3=O)C(=N)N12 | i | i | i | i | i | i | nt | nt
COc1ccc(/C=C2\SC(=O)N(CC(=O)Nc3ccc(O)cc3)C2=O)cc1OC | i | i | i | i | i | i | nt | nt
CC(=O)Cc1nsc(NC(=O)c2ccc(COc3ccccc3C)o2)n1 | i | i | i | i | i | i | nt | nt
Cc1cccc(OCCC(=O)OCC(=O)Nc2c(C)nn(-c3ccccc3)c2C)c1 | i | i | i | i | i | i | nt | nt
CN(CC(=O)Nc1ccccc1C(F)(F)F)C(=O)C1=COCCO1 | i | i | i | i | i | i | nt | nt
O=c1[nH]c(O)c(/C=C2\C=Nc3ccc(Br)cc32)[nH]1 | i | i | i | i | i | i | nt | nt
Cc1cc(N2CCCC2)ccc1NC(=O)COc1ccccc1 | i | i | 64 | i | i | i | i | i
Cc1ccc(C2C(/C=C3/SC(=S)NC3=O)=C(c3cccs3)Oc3ccccc32)cc1 (configuration not stated) | i | 59.9 | 83.1 | i | i | i | 71.6 | i | Beacon interf DR=i
O=C1NC(=S)N/C1=C/c1cc2c(cc1[N+](=O)[O-])OCO2 | i | i | 60 | 55 | i | i | 30 | i | Beacon interf DR=i
COc1cc2nc(CN3CCN(S(=O)(=O)c4cc(C)ccc4C)CC3)[nH]c(=O)c2cc1OC | i | i | 92 | i | i | i | i | i
Cc1ccccc1/C=N/Nc1ccnc2cc(Cl)ccc12 | i | i | 70 | i | i | i | i | i
COc1ccccc1N1CCN(/N=C/c2ccc(Cl)c([N+](=O)[O-])c2)CC1 | i | i | 99 | i | i | i | 35 | i | Beacon interf DR=i
CC(=O)N(CN1C(=O)c2ccccc2C1=O)c1ccc2c(c1)oc1ccccc12 | i | i | 79 | i | i | i | i | i
CCOc1cc(/C=C(\C#N)C(=O)Nc2cccc(C(=O)O)c2)cc(Br)c1OC(=O)c1ccc(OC)cc1 | i | i | i | i | i | i | nt | nt
Cc1oc(-c2cccs2)nc1CN1CCN(C(C)C)C(CCO)C1 (configuration not stated) | i | i | i | i | i | i | nt | nt
O=C(COc1ccccc1)N[C@@H]1c2ccccc2CC[C@@H]1O | i | i | i | i | i | i | nt | nt
CCc1nc2oc3cc(OC)ccc3c(=O)c2c(=O)n1-c1ccccc1 | i | i | i | i | i | i | nt | nt
SMILES | Scp1 inh | NadD block | DNMT1 block | SUMO1 PPI mod | STEP block | LMPTP block | DNMT1 confirm | DNMT1 interf | others
O=C(Nc1ccc2oc(=O)ccc2c1)c1ccc(-c2cccc(Cl)c2)o1 | i | i | 90.6 | i | i | i | i | i
CCOc1cc2[nH]c(=S)n(CCC(=O)NCc3ccc(OC)cc3)c(=O)c2cc1OCC | i | i | 59 | i | i | i | i | i
Cc1cccc([C@@H]2[C@@H]3C(=O)N(Cc4ccccc4)C(=O)[C@@H]3[C@]3(CC(C)C)C(=O)N(c4cccc(F)c4)C(=O)N23)c1 | i | i | i | i | i | i | nt | nt
CCOc1nc(NC(=O)NC(=O)c2ccccc2)nc(-c2ccccc2)n1 | i | i | 73.5 | i | i | i | i | i
O=S(=O)(c1ccc2c(c1)CCN2)N1CCOCC1 | i | i | 102 | i | i | i | i | i
ClC(Cl)(Cl)c1nc(N/N=C/c2ccncc2)c2ccccc2n1 | i | i | 54.9 | i | i | i | i | i
Cc1cccc2c(SCC(=O)NCC3CCCO3)nc(-c3ccc(F)cc3)nc12 (configuration not stated) | i | i | i | i | i | i | i | i
Cc1ccc(-c2nnc(-c3ccc(NC(=O)Cc4cccs4)cc3)o2)cc1 | i | i | i | i | i | i | i | i
Cc1cccc2cc(C#N)c(SCC(=O)NCC3CCCO3)nc12 (configuration not stated) | i | i | i | i | i | i | nt | nt
NC1=C(c2ccc([N+](=O)[O-])cc2)C(=O)CO1 | i | i | i | i | i | i | nt | nt
CSc1nnc(-c2ccco2)c(-c2ccco2)n1 | i | i | 95 | i | i | i | i | i
O=C(COc1ccc(F)cc1)N1CCC(Cc2ccccc2)CC1 | i | i | i | i | i | i | nt | nt
O=C(Cc1ccccc1)N/N=C/c1ccc(-c2ccc([N+](=O)[O-])cc2)o1 | i | i | i | i | i | i | nt | nt
CCC1=NN2C(=N)/C(=C\c3ccc(SCc4ccco4)o3)C(=O)N=C2S1 | i | i | 107.6 | 53.9 | i | i | i | i
COc1ccc2nc(C)cc(SCC(=O)Nc3c(C)cc(C)cc3C)c2c1 | i | i | 55.1 | i | i | i | i | i
CC(C)n1cc(CN2CCC(Oc3ccc(C(=O)N4CCCCC4)cc3)CC2)cn1 | i | i | i | i | i | i | nt | nt
COc1cc2nc(SCc3ccc(F)cc3)n(Cc3cccs3)c(=N)c2cc1OC | i | i | i | i | i | i | nt | nt
COc1ccc2c(CC(=O)OCC(=O)Nc3cccc(C)c3)coc2c1 | i | i | 50 | i | i | i | i | i
Cc1nn(CCO)c2nc(-c3cccs3)cc(C(F)(F)F)c12 | i | i | 60.3 | i | i | i | i | i
Cc1ccc(C(=O)NCCc2nnc3ccc(SCC(=O)Nc4ccccc4F)nn23)cc1 | i | i | i | i | i | i | nt | nt
